Experimental data as given in ChEMBL document CHEMBL1148671, “Synthesis and antibacterial activity of C12 des-methyl ketolides” (2006).
≈ marks a conversion by molar mass, not a printed value.

Columns and labels:
Type in all cases: functional
[1] = tested on: Staphylococcus epidermidis; test: Antibacterial activity against Staphylococcus epidermidis 14990 by broth microdilution method
In short: (§1)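 In vitro activity was read as the minimum inhibitory concentration (MIC) by broth microdilution and reported in μg/mL. The S. pneumoniae panel included erythromycin-resistant strains carrying mef or erm genes. Telithromycin and clarithromycin were run as comparators in every assay.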

[2] = tested on: Staphylococcus epidermidis; test: Antibacterial activity against Staphylococcus epidermidis f50654 by broth microdilution method; in short: as §1
Streptococcus pneumoniae [3] = test: Antibacterial activity against erythromycin-resistant Streptococcus pneumoniae mef S 3427 by broth microdilution method
Staphylococcus aureus [4] = test: Antibacterial activity against Staphylococcus aureus 33591 by broth microdilution method; in short: as §1
Streptococcus pneumoniae [5] = test: Antibacterial activity against Streptococcus pneumoniae 280-962 by broth microdilution method; in short: as §1
Enterococcus faecalis [6] = test: Antibacterial activity against Enterococcus faecalis 29212 by broth microdilution method; in short: as §1
Streptococcus pneumoniae [7] = test: Antibacterial activity against Streptococcus pneumoniae 49619 by broth microdilution method; in short: as §1
Enterococcus faecalis [8] = test: Antibacterial activity against Enterococcus faecalis bc11148-2 by broth microdilution method; in short: as §1
Haemophilus influenzae [9] = test: Antibacterial activity against Haemophilus influenzae 49247 by broth microdilution method; in short: as §1
Streptococcus pyogenes = test: Antibacterial activity against Streptococcus pyogenes 8668 by broth microdilution method; in short: as §1
Haemophilus influenzae [10] = test: Antibacterial activity against Haemophilus influenzae 2762 by broth microdilution method; in short: as §1
Staphylococcus aureus [11] = test: Antibacterial activity against Staphylococcus aureus 29213 by broth microdilution method; conditions: ATCC29213; in short: as §1
Streptococcus pneumoniae [12] = test: Antibacterial activity against Streptococcus pneumoniae 297-749 by broth microdilution method; in short: as §1
Streptococcus pneumoniae [13] = test: Antibacterial activity against erythromycin-resistant Streptococcus pneumoniae erm 6849 by broth microdilution method
Streptococcus pneumoniae [14] = test: Antibacterial activity against erythromycin-resistant Streptococcus pneumoniae mef 5654 by broth microdilution method

SMILES	MIC [1] [µg/mL]	MIC [2] [µg/mL]	MIC (Streptococcus pneumoniae [3]) [µg/mL]	MIC (Staphylococcus aureus [4]) [µg/mL]	MIC (Streptococcus pneumoniae [5]) [µg/mL]	MIC (Enterococcus faecalis [6]) [µg/mL]	MIC (Streptococcus pneumoniae [7]) [µg/mL]	MIC (Enterococcus faecalis [8]) [µg/mL]	MIC (Haemophilus influenzae [9]) [µg/mL]	MIC (Streptococcus pyogenes) [µg/mL]	MIC (Haemophilus influenzae [10]) [µg/mL]	MIC (Staphylococcus aureus [11]) [µg/mL]	MIC (Streptococcus pneumoniae [12]) [µg/mL]	MIC (Streptococcus pneumoniae [13]) [µg/mL]	MIC (Streptococcus pneumoniae [14]) [µg/mL]
CC[C@H]1OC(=O)[C@H](C)C(=O)[C@H](C)[C@@H](O[C@@H]2O[C@H](C)C[C@H](N(C)C)[C@H]2O)[C@](C)(OC)C[C@@H](C)C(=O)[C@H](C)[C@@H]2[C@@H]1OC(=O)N2CCCCc1cnc(-c2cccnc2)s1	0.2 (≈ 0.245 µM)	0.1 (≈ 0.123 µM)	0.1 (≈ 0.123 µM)	> 50	≤ 0.05	≤ 0.05	≤ 0.05	3.13 (≈ 3.84 µM)	6.25 (≈ 7.67 µM)	≤ 0.05	1.56 (≈ 1.91 µM)	0.2 (≈ 0.245 µM)	≤ 0.05	25 (≈ 30.7 µM)	0.78 (≈ 0.957 µM)
CC[C@H]1OC(=O)[C@H](C)C(=O)[C@H](C)[C@@H](O[C@@H]2O[C@H](C)C[C@H](N(C)C)[C@H]2O)[C@](C)(OC)C[C@@H](C)C(=O)[C@H](C)[C@@H]2[C@@H]1OC(=O)N2CCCC(C)(C)n1cnc(-c2cccnc2)c1	0.1 (≈ 0.121 µM)	0.1 (≈ 0.121 µM)	0.2 (≈ 0.242 µM)	> 50	≤ 0.05	0.1 (≈ 0.121 µM)	≤ 0.05	1.56 (≈ 1.89 µM)	3.13 (≈ 3.79 µM)	≤ 0.05	1.56 (≈ 1.89 µM)	0.2 (≈ 0.242 µM)	≤ 0.05	0.4 (≈ 0.484 µM)	1.56 (≈ 1.89 µM)
CC[C@H]1OC(=O)[C@H](C)C(=O)[C@H](C)[C@@H](O[C@@H]2O[C@H](C)C[C@H](N(C)C)[C@H]2O)[C@](C)(OC)C[C@@H](C)C(=O)[C@H](C)[C@@H]2[C@@H]1OC(=O)N2CCCCn1cnc(-c2ccc(F)nc2)c1	0.2 (≈ 0.245 µM)	0.78 (≈ 0.956 µM)	0.78 (≈ 0.956 µM)	> 50	0.2 (≈ 0.245 µM)	≤ 0.05	≤ 0.05	25 (≈ 30.6 µM)	3.13 (≈ 3.84 µM)	≤ 0.05	0.78 (≈ 0.956 µM)	0.2 (≈ 0.245 µM)	≤ 0.05	12.5 (≈ 15.3 µM)	0.78 (≈ 0.956 µM)
CC[C@H]1OC(=O)[C@H](C)C(=O)[C@H](C)[C@@H](O[C@@H]2O[C@H](C)C[C@H](N(C)C)[C@H]2O)[C@](C)(OC)C[C@@H](C)C(=O)[C@H](C)[C@@H]2[C@@H]1OC(=O)N2CCCC(C)(C)n1cnc2ncccc21	0.1 (≈ 0.125 µM)	0.1 (≈ 0.125 µM)	0.2 (≈ 0.25 µM)	> 50	≤ 0.05	≤ 0.05	≤ 0.05	1.56 (≈ 1.95 µM)	6.25 (≈ 7.81 µM)	≤ 0.05	1.56 (≈ 1.95 µM)	0.2 (≈ 0.25 µM)	≤ 0.05	6.25 (≈ 7.81 µM)	1.56 (≈ 1.95 µM)
CC[C@H]1OC(=O)[C@H](C)C(=O)[C@H](C)[C@@H](O[C@@H]2O[C@H](C)C[C@H](N(C)C)[C@H]2O)[C@](C)(OC)C[C@@H](C)C(=O)[C@H](C)[C@@H]2[C@@H]1OC(=O)N2CCCCn1cnc(-c2cccnc2)c1	0.78 (≈ 0.977 µM)	0.2 (≈ 0.251 µM)	0.2 (≈ 0.251 µM)	> 50	≤ 0.05	0.1 (≈ 0.125 µM)	≤ 0.05	> 50	6.25 (≈ 7.83 µM)	≤ 0.05	0.78 (≈ 0.977 µM)	0.2 (≈ 0.251 µM)	≤ 0.05	0.2 (≈ 0.251 µM)	1.56 (≈ 1.95 µM)
CC[C@H]1OC(=O)[C@H](C)C(=O)[C@H](C)[C@@H](O[C@@H]2O[C@H](C)C[C@H](N(C)C)[C@H]2O)[C@](C)(OC)C[C@@H](C)C(=O)[C@H](C)[C@@H]2[C@@H]1OC(=O)N2CCCCn1cnc(-c2ccc(OC)nc2)c1	0.1 (≈ 0.121 µM)	0.2 (≈ 0.242 µM)	0.1 (≈ 0.121 µM)	> 50	≤ 0.05	≤ 0.05	≤ 0.05	6.25 (≈ 7.55 µM)	6.25 (≈ 7.55 µM)	≤ 0.05	1.56 (≈ 1.88 µM)	0.2 (≈ 0.242 µM)	≤ 0.05	50 (≈ 60.4 µM)	0.78 (≈ 0.942 µM)
